Measurements from different studies.
Lines come from different studies, so protocols differ.
Organism: Candida albicans
Observed: microbial growth

Compound	test	system	setting	MIC
OC(Cn1cncn1)(Cn1cncn1)c1ccc(F)cc1F	–	SC5314	–	2 µg/mL
O=C(CCCCCCCCCC[P+](c1ccccc1)(c1ccccc1)c1ccccc1)Nc1cc(O)c(O)c(O)c1.[Br-]	broth dilution	ATCC90028	24 h	8 µg/mL
C=C1C(=O)O[C@@H](CCCCCCCCCCCCC)[C@@H]1C(=O)O	–	SC5314	–	64 µg/mL
O=C(CCCCCC[P+](c1ccccc1)(c1ccccc1)c1ccccc1)Nc1cc(O)c(O)c(O)c1.[Br-]	broth dilution	ATCC90028	24 h	> 32 µg/mL
O=C1NN=C(N=Cc2ccccc2O)C1=NNn1c(-c2ccccc2)nc2ccccc2c1=O	broth dilution	–	–	111 µM
OC(Cn1cncn1)(Cn1cncn1)c1ccc(F)cc1F	broth dilution	ATCC10231	–	1 µg/mL
CC1=NN(CNc2ccc(Cl)cc2)C(=O)C1=NNn1c(-c2ccccc2)nc2ccccc2c1=O	broth dilution	–	–	51.5 µM
C[C@@H]1[C@H](O)[C@@H](C)/C=C/C=C/C=C/C=C/C=C/C=C/C=C/[C@H](O[C@@H]2O[C@H](C)[C@@H](O)[C@H](N)[C@@H]2O)C[C@@H]2O[C@](O)(C[C@@H](O)C[C@@H](O)[C@H](O)CC[C@@H](O)C[C@@H](O)CC(=O)O[C@H]1C)C[C@H](O)[C@H]2C(=O)O	broth dilution	–	–	0.25 µg/mL
CCc1nc(N)nc(N)c1C#CCc1cc(OC)ccc1OC	resazurin	–	–	250 µM
O=C(CCCCCC[P+](c1ccccc1)(c1ccccc1)c1ccccc1)Nc1ccc(O)c(O)c1.[Br-]	broth dilution	ATCC90028	24 h	32 µg/mL
N=C(N)N1CC=C(c2coc(C(=O)Nc3ccc(C4=CCN(C(=N)N)CC4)c(F)c3)c2)CC1	broth dilution	–	48 h, clinical isolate	0.78 µg/mL
O=C(CCc1cc(O)c(O)c(O)c1)NCCCCCCCC[P+](c1ccccc1)(c1ccccc1)c1ccccc1.[Br-]	broth dilution	ATCC90028	24 h	> 32 µg/mL
CC1=NN(CNC(=O)c2ccccn2)C(=O)C1=NNn1c(-c2ccccc2)nc2ccccc2c1=O	broth dilution	–	–	104 µM
O=C(CCCCCCCC[P+](c1ccccc1)(c1ccccc1)c1ccccc1)Nc1cc(O)c(O)c(O)c1.[Br-]	broth dilution	ATCC90028	24 h	> 32 µg/mL
CC1=NN(CNC(=O)c2ccccc2)C(=O)C1=NNn1c(-c2ccccc2)nc2ccccc2c1=O	broth dilution	–	–	104 µM
